Results pooled from the literature.
Compare with care: the assays were run in different laboratories.
Target: Ankyrin repeat and protein kinase domain-containing protein 1 (ANKK1, Homo sapiens, UniProt Q8NFD2)
One construct used (Q8NFD2 1-765): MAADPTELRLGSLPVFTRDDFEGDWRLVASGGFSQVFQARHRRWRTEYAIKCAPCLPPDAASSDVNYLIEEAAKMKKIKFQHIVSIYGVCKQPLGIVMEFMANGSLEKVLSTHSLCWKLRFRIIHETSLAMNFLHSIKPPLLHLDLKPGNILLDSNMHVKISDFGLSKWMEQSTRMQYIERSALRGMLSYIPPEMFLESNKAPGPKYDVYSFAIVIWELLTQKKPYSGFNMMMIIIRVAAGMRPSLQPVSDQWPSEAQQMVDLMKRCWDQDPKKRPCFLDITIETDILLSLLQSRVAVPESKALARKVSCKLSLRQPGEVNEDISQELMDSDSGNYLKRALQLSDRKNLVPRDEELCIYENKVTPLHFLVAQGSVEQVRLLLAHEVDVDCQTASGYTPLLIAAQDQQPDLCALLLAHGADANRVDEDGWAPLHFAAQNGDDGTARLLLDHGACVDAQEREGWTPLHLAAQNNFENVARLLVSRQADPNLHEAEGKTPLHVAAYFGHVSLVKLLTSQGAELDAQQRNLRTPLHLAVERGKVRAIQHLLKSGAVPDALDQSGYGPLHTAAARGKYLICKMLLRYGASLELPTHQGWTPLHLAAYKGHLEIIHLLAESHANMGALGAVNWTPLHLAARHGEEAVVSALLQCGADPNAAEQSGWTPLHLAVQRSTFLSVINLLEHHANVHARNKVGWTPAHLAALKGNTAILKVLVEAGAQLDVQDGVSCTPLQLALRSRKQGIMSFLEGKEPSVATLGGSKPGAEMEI

| SMILES | read-out | method | tested at | remaining binding |
| --- | --- | --- | --- | --- |
| O=C(NCCCC1CCCCC1)c1ccc(CNC(=O)c2cnn(-c3ccccc3)c2C(F)(F)F)cc1 | cell-free assay | competition with immobilised ligand | 0.1 µM | 100% |
| O=C(NCC1CCOCC1)c1n[nH]cc1NC(=O)c1c(F)cccc1F | binding | competition with immobilised ligand | 1 µM | 66% |
| O=C(NCCCN1CCOCC1)c1ccc(Nc2nccc(-c3cc4ccccc4s3)n2)cc1 | binding | competition with immobilised ligand | 1 µM | 71% |
| CNC(=O)[C@@H]1CC[C@@H](n2c(-c3ccc4cnccc4c3)nc3ccc(C(=O)NCc4cccc(C(N)=O)c4)cc32)C1 | binding | competition with immobilised ligand | 1 µM | 100% |
| F[C@@H]1CCN(c2nccc(-c3cnn4ncccc34)n2)C1 | binding | – | 1 µM | 100% |
| O=C(c1ccc(Nc2ncc(Cl)c(-c3ccc(Cl)s3)n2)cc1)N1CCC(N2CCCC2)CC1 | binding | competition with immobilised ligand | 1 µM | 61% |
| C[C@@H](c1ccc(-n2cnc3c(N)ncnc32)cc1)N1CCc2nn(C)c(Cc3ccccc3)c2C1=O | binding | competition with immobilised ligand | 0.1 µM | 85% |
| COc1ncc2cc3ccccc3nc2c1C#N | cell-free assay | competition with immobilised ligand | 5 µM | 100% |
| C[C@@H]1CN(c2cc(-c3n[nH]c4ccc(OC5(C)CC5)cc34)ncn2)C[C@H](C)O1 | cell-free assay | competition with immobilised ligand | 0.1 µM | 79% |
| C[C@@H]1CCN(c2nccc(-c3cnn4ncccc34)n2)C1 | binding | – | 1 µM | 81% |
| C[C@@]1(Cc2ccc(C#N)cc2)C(=O)N(c2cc(Cl)cc(Cl)c2)c2ncc(C(=O)NC3(c4nc(C5CCC5)no4)CC3)n21 | cell-free assay | competition with immobilised ligand | 1 µM | 100% |
| c1cncc(-c2cccc(Nc3nccc(NC4CCCCC4)n3)c2)c1 | binding | competition with immobilised ligand | 10 µM | 47% |
| COc1ccnn2ncc(-c3ccnc(N(C)C)n3)c12 | binding | – | 1 µM | 78% |
| O=C(c1ccc(Nc2nccc(-c3cc4ccccc4s3)n2)cc1)N1CCC(N2CCCC2)CC1 | binding | competition with immobilised ligand | 1 µM | 71% |
| c1ccc(N2CCN(Cc3nc4ccccc4[nH]3)CC2)nc1 | binding | competition with immobilised ligand | 1 µM | 100% |
| C=CC(=O)N1CCC(C(=O)NCC(=O)N2CCN(c3nc(-c4cnc(N)nc4C(F)F)nc(N4CCOCC4)n3)CC2)CC1 | binding | competition with immobilised ligand | 1 µM | 100% |
| CN(CCCC(F)(F)F)c1nccc(-c2cnn3ncccc23)n1 | binding | – | 1 µM | 95% |
| N#Cc1ccc(Nc2ccc3[nH]c(=O)[nH]c3c2)c(Cl)c1 | cell-free assay | competition with immobilised ligand | 1 µM | 100% |
| CN(C)c1ncc(F)c(-c2cnn3ncccc23)n1 | binding | – | 1 µM | 69% |
| O=C(O)[C@H]1[C@H](Cn2nnc3ccccc3c2=O)CC[C@@H]1C(=O)c1ccc(OCCC2CCOCC2)cc1 | cell-free assay | competition with immobilised ligand | 1 µM | 100% |
